The text below walks through data of ChEMBL document CHEMBL1157552, “Antimalarial and antitubercular nostocarboline and eudistomin derivatives: synthesis, in vitro and in vivo biological evaluation” (Bioorg Med Chem, 2010).

A short description of series [1]: Selectivity ratio of IC50 for rat L6 cells to IC50 for Plasmodium falciparum K1. Type of series: ADME, cell-based. As to conditions: L6 cells (cytotoxicity) versus Plasmodium falciparum K1, read-out: Ratio IC50.
The test system of series [2] is Plasmodium falciparum. As to the kind of experiment: Antiparasitic activity against Plasmodium falciparum K1. Type of series: functional, organism-based. In short, it runs like this:
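Tested against erythrocytic stages of the K1 strain.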

For series [3], the system named is L6. The experiment in a line: Cytotoxicity against rat L6 cells. Type of series: cell-based.
For series [4], the system named is Trypanosoma brucei rhodesiense. The experiment in a line: Antiparasitic activity against Trypanosoma brucei rhodesiense STIB 900. It is filed as functional, organism-based. The procedure, abridged: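 Tested against bloodstream forms of STIB 900.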
In series [5] the test system is Leishmania donovani. As to the kind of experiment: Antiparasitic activity against Leishmania donovani MHOM-ET-67/L82 axenic amastigotes. Type of series: functional, organism-based.
The subject of series [6] is Trypanosoma cruzi. As to the kind of experiment: Antiparasitic activity against Trypanosoma cruzi Tulahuen C2C4. Type of series: functional, organism-based. The procedure, abridged: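 Tested against Tulahuen C2C4 amastigotes grown in L6 rat skeletal myoblasts.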
Series [7] relates to Plasmodium berghei. As to the kind of experiment: Antiparasitic activity against Plasmodium berghei infected in mice (Mus musculus) assessed as reduction of parasitaemia at 50 mg/kg, intraperitoneally administered 4, 24, 48, 72 hrs post infection measured 24 hrs of last treatment on day 4 relative to control. Type of series: functional. The arrangement: scale not given: the % may be the effect or the level left. As to conditions: route intraperitoneal. In short, it runs like this: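 Compounds formulated in DMSO/water and given i.p. at 50 mg/kg, 4 doses, to P. berghei-infected mice. Parasitaemia measured by FACS on day 4 post infection, 24 h after the last dose. Activity is the difference in mean % parasitaemia between control (n = 5 mice) and treated groups, as % of control. Mean survival time was also recorded.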

The subject of series [8] is Mycolicibacterium smegmatis. As to the kind of experiment: Antitubercular activity against Mycobacterium smegmatis mc2 155. Type of series: functional. As to conditions: str. MC2 155.
For series [9], the system named is Corynebacterium glutamicum. The experiment in a line: Antitubercular activity against Corynebacterium glutamicum ATCC 13032. Type of series: functional. In short, it runs like this:
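Grown in 7H9 medium; susceptibility determined by resazurin reduction. MIC99 is the lowest drug concentration preventing growth of 99% of cells.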

In series [10] the test system is Mycobacterium tuberculosis. As to the kind of experiment: Antitubercular activity against Mycobacterium tuberculosis H37Rv. It is filed as functional.

Where a name gives a salt, the structure may show the parent alone. Some results are limits rather than exact numbers.

By IC50 is commonly meant the concentration that gives 50% inhibition. `Fc1ccc(C[n+]2ccc3c(c2)[nH]c2c(Br)cccc23)cc1`: the selectivity ratio in series [1] was found to be 5. In addition, the IC50 in [2] was determined as 3.28 µM; in [3], 17.5 µM; in series [4], 3.8 µM; in series [5], 53.4 µM; in series [6] it was 28.7 µM.

In the case of `Fc1ccc(C[n+]2ccc3c(c2)[nH]c2ccc(Br)cc23)cc1`, the selectivity ratio in series [1] came to 13. Further, the IC50 in [2] stood at 1.76 µM; in [3], 22.6 µM; in series [4], 4.7 µM; in series [5] it was 16.4 µM; in series [6], 13.3 µM.

Regarding `C[n+]1ccc2c(c1)[nH]c1ccc(Br)cc12.[I-]`, in series [1], the selectivity ratio amounted to 4780. In addition, the IC50 in series [2] was 0.018 µM; in series [3], 86.1 µM; in series [4], 47.2 µM; in [5], greater than 230 µM; in series [6] it was 132 µM. Also, in series [7], the Activity worked out at 0%.

For the compound `C[n+]1cc2[nH]c3ccccc3c2c2ccccc21` [ISONEOCRYPTOLEPINE], the selectivity ratio in [1] worked out at 18.

For the compound `COC(=O)CCC[n+]1ccc2c(c1)[nH]c1ccc(Cl)cc12`, in series [1], the selectivity ratio amounted to 66. Further, the IC50 was 3.14 µM in series [2]; 207 µM in series [3]; 106 µM in series [4]; 117 µM in [5]; 115 µM in series [6].

The term MIC99 denotes an inhibitory concentration at the 99% level, which refers to growth in some studies and to a panel of isolates in others. With `Clc1ccc2[nH]c3c[n+](Cc4ccc(-c5ccc(C[n+]6ccc7c(c6)[nH]c6ccc(Cl)cc67)cc5)cc4)ccc3c2c1.[Cl-].[Cl-]`, the Activity in [7] is reported as 0%. For the same compound, the MIC99 in [8] was 152 µM; in [9] it was greater than 15 µM; in series [10] it was greater than 15 µM.

Consider `C=CC[n+]1ccc2c(c1)[nH]c1c(Br)cccc12`, for which the selectivity ratio in series [1] worked out at 17. Moreover, the IC50 is 6.74 µM in [2]; 112 µM in series [3]; 26.2 µM in [4]; 123 µM in [5]; 154 µM in series [6].

Consider `Clc1ccc2[nH]c3c[n+](CCCCCCCC[n+]4ccc5c(c4)[nH]c4ccc(Cl)cc45)ccc3c2c1`, for which the values for the MIC99 in series [8], in [9] and in series [10] were 147 µM, 7 µM and 7 µM, respectively.

Consider `Clc1ccc2[nH]c3c[n+](CCCc4ccccc4)ccc3c2c1`, for which the selectivity ratio in series [1] was determined as 44. Also, the IC50 in [2] was 1.61 µM; in series [3], 71.3 µM; in [4] it was 6.2 µM; in series [5] it was 18.6 µM; in [6] it was 20.9 µM.

As to `C=CC[n+]1ccc2c(c1)[nH]c1ccc(Cl)cc12`, the selectivity ratio in series [1] turned out to be 152. For the same compound, the IC50 in [2] came out at 0.831 µM; in series [3], 126 µM; in series [4], 33.5 µM; in [5], 196 µM; in [6], 57.8 µM.

Consider `O=C1c2ccccc2-[n+]2ccc3c([nH]c4ccccc43)c21` [FASCAPLYSIN CHLORIDE], for which, in series [1], the selectivity ratio worked out at 50. Moreover, the IC50 in [2] came out at 0.184 µM.

As for `CC[n+]1ccc2c(c1)[nH]c1c(Br)cccc12`, the selectivity ratio in series [1] came out at 23. Besides, the IC50 in series [2] was 6.62 µM; in series [3], 153 µM; in series [4], 25 µM; in [5], greater than 223 µM; in series [6], 170 µM.

As to `Brc1ccc2[nH]c3c[n+](Cc4ccccc4)ccc3c2c1`, the selectivity ratio in series [1] worked out at 26. In addition, the IC50 in series [2] is 2.37 µM; in [3], 61.6 µM; in [4], 5.2 µM; in series [5] it was 21.2 µM; in series [6], 16.3 µM.

For the compound `Brc1cccc2c1[nH]c1c[n+](Cc3ccc4ccccc4c3)ccc12`, in series [1], the selectivity ratio turned out to be 7. The IC50 in series [2] turned out to be 0.502 µM; in [3] it was 3.7 µM; in [4] it was 4.4 µM; in series [5], 46.4 µM; in series [6] it was 7.9 µM.

For the compound `Brc1ccc2[nH]c3c[n+](Cc4ccc5ccccc5c4)ccc3c2c1`, in series [1], the selectivity ratio was 11. Moreover, the IC50 in [2] came out at 0.481 µM; in series [3], 5.1 µM; in series [4], 4.1 µM; in series [5], 17.7 µM; in [6], 7.5 µM.

`CCCC[n+]1ccc2c(c1)[nH]c1ccc(Cl)cc12`: the selectivity ratio in [1] amounted to 46. The IC50 in [2] is 1.62 µM; in [3], 74 µM; in series [4] it was 11.6 µM; in series [5] it was 112 µM; in [6] it was 104 µM.

Regarding `Clc1ccc2[nH]c3c[n+](Cc4ccccc4)ccc3c2c1`, in [1], the selectivity ratio was 9. The IC50 in series [2] came to 3 µM; in series [3] it was 27 µM; in series [4] it was 6.2 µM; in [5] it was 113 µM; in series [6], 24.6 µM.

With `O=[N+]([O-])c1ccc(C[n+]2ccc3c(c2)[nH]c2ccc(Cl)cc23)cc1`, the selectivity ratio in series [1] came to 19. In addition, the IC50 in series [2] was found to be 2.21 µM; in series [3] it was 42.2 µM; in [4], 21.3 µM; in series [5], 146 µM; in series [6], 32.8 µM.

As to `C=CC[n+]1ccc2c(c1)[nH]c1ccc(Br)cc12.[Br-]`, in series [1], the selectivity ratio is 266. Besides, the IC50 in series [2] turned out to be 0.492 µM; in series [3], 131 µM; in series [4], 17.4 µM; in [5], 20.1 µM; in series [6], 86.6 µM. Moreover, the Activity in series [7] was 3.57%.

Turning to `CC[n+]1ccc2c(c1)[nH]c1ccc(Br)cc12.[I-]`, the selectivity ratio in series [1] was 2440. Besides, the IC50 in [2] is 0.032 µM; in series [3] it was 78.8 µM; in series [4] it was 26.4 µM; in series [5] it was greater than 223 µM; in series [6] it was 90.5 µM. Also, the Activity in series [7] is 13.25%.

For `Fc1cccc(C[n+]2ccc3c(c2)[nH]c2ccc(Br)cc23)c1`, in series [1], the selectivity ratio was 19. Also, the IC50 in series [2] was found to be 2.15 µM; in [3] it was 41.5 µM; in series [4] it was 5.6 µM; in [5], 11 µM; in [6], 25.9 µM.

In the case of `COC(=O)CCC[n+]1ccc2c(c1)[nH]c1ccc(Br)cc12`, in series [1], the selectivity ratio came to 70. Further, the IC50 is 2.33 µM in [2]; 162 µM in series [3]; 111 µM in series [4]; greater than 203 µM in series [5]; 64.6 µM in [6].

`Clc1ccc2[nH]c3c[n+](Cc4cccc(C[n+]5ccc6c(c5)[nH]c5ccc(Cl)cc56)c4)ccc3c2c1`: the MIC99 in [8] came out at 50 µM; in [9] it was 20 µM; in series [10], 20 µM.

In the case of `Fc1ccc(C[n+]2ccc3c(c2)[nH]c2ccc(Cl)cc23)cc1`, the selectivity ratio in series [1] came to 24. For the same compound, the IC50 in series [2] amounted to 4.67 µM; in series [3], 111 µM; in series [4] it was 18.1 µM; in series [5] it was 110 µM; in series [6] it was 87.7 µM.

Take `Clc1ccc2[nH]c3c[n+](CCCCCCCCCCCC[n+]4ccc5c(c4)[nH]c4ccc(Cl)cc45)ccc3c2c1`: the MIC99 in series [8] is 17 µM; in series [9], 14 µM; in series [10], 7 µM.

Turning to `CC[n+]1ccc2c(c1)[nH]c1ccc(Cl)cc12.[I-]`, the selectivity ratio in [1] amounted to 250. Moreover, the IC50 in series [2] came out at 0.452 µM; in series [3], 113 µM; in series [4], 36.8 µM; in series [5], 251 µM; in series [6] it was 100 µM. In [7], the Activity came out at 15.36%.

Turning to `CCCC[n+]1ccc2c(c1)[nH]c1ccc(Br)cc12`, in series [1], the selectivity ratio was 60. The IC50 in [2] was found to be 1.15 µM; in [3], 68.7 µM; in [4], 11.7 µM; in [5] it was 35.1 µM; in [6], 35.3 µM.

Take `O=[N+]([O-])c1ccc(C[n+]2ccc3c(c2)[nH]c2ccc(Br)cc23)cc1`: the selectivity ratio in series [1] stood at 14. Also, the IC50 stood at 1.33 µM in [2]; 18.1 µM in series [3]; 10.8 µM in series [4]; 38.2 µM in [5]; 14.1 µM in series [6].

With `Clc1ccc2[nH]c3c[n+](Cc4ccc(C[n+]5ccc6c(c5)[nH]c5ccc(Cl)cc56)cc4)ccc3c2c1`, the MIC99 is greater than 170 µM in series [8], greater than 17 µM in series [9] and greater than 17 µM in series [10].

Take `Brc1cccc2c1[nH]c1c[n+](Cc3ccccc3)ccc12`: the selectivity ratio in [1] was 11. Further, the IC50 is 2.58 µM in series [2]; 28.7 µM in series [3]; 7 µM in [4]; 66.5 µM in series [5]; 42.9 µM in series [6].

On to `Brc1ccc2[nH]c3c[n+](CCCc4ccccc4)ccc3c2c1`, for which the selectivity ratio in [1] was 60. In addition, the half-inhibitory concentration (IC50) in series [2] stood at 0.459 µM; in series [3], 27.5 µM; in series [4], 4.5 µM; in [5] it was 20.4 µM; in series [6], 12.6 µM.

For the compound `C[n+]1ccc2c(c1)[nH]c1ccccc12` [NORMELINONINE F], the selectivity ratio in series [1] is greater than 853.

With `Clc1ccc2[nH]c3c[n+](CCCCCCCCCC[n+]4ccc5c(c4)[nH]c4ccc(Cl)cc45)ccc3c2c1`, the values for the MIC99 in [8], in series [9] and in series [10] were greater than 142 µM, 14 µM and 4 µM, respectively.

In the case of `C[n+]1c2ccccc2cc2[n-]c3ccccc3c21` [CRYPTOLEPINE HYDROCHLORIDE], the selectivity ratio in series [1] worked out at 9.
